Assay results: ChEMBL document CHEMBL4396947, “Synthesis and characterization of novel isoform-selective IP6K1 inhibitors” (Bioorg Med Chem Lett, 2019)

Key:
[1] = target: Tyrosine-protein kinase Fyn (Homo sapiens) (UniProt P06241); experiment: Inhibition of human full length recombinant FYN assessed as residual activity at 10 uM using KVEKIGEGTYGVV as substrate incubated for 40 mins in presence of [gamma-33P]ATP at Km concentration by radiometric assay relative to control
[2] = target: Inositol hexakisphosphate kinase 3 (Homo sapiens, UniProt Q96PC2); experiment: Inhibition of IP6K3 (unknown origin) incubated for 120 mins using IP6 as substrate in presence of ATP by ADP-Glo reagent based luminescence assay
Summary of the method: (§1)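 Luminescent ADP-Glo Max format adapted for IP6K, with purified enzyme and ATP at 1 mM, which is consumed as the kinase reaction proceeds. IC50 taken from the resulting inhibition data.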

[3] = target: T1, Inositol hexakisphosphate kinase 1 (Homo sapiens, UniProt Q92551); experiment: Binding affinity to IP6K1 (unknown origin) assessed as change in melting temperature at 11.1 uM by SYPRO orange dye based assay
Target sequence in this assay (Q92551 whole entry, looked up, the tested form may be a part): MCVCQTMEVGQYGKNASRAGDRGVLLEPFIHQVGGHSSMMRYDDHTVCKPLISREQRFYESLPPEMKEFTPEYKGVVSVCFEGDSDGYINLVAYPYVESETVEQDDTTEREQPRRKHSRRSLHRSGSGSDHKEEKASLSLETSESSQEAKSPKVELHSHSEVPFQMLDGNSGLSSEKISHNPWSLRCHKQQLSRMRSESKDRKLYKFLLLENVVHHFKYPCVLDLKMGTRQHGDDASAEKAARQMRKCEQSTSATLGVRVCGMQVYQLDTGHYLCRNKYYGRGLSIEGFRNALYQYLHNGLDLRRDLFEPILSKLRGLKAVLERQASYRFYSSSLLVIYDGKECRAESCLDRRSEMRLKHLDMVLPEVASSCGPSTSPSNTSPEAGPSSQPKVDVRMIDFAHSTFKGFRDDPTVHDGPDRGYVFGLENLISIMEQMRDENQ

[4] = target: Ephrin type-A receptor 5 (Homo sapiens) (UniProt P54756); experiment: Inhibition of recombinant human EPHA5 (655 to 956 residues) assessed as residual activity at 10 uM using poly (Glu,Tyr) 4:1 as substrate incubated for 40 mins in presence of [gamma-33P]ATP at Km concentration by radiometric assay relative to control
[5] = target: Tyrosine-protein kinase ABL1 (Homo sapiens) (UniProt P00519); experiment: Inhibition of human recombinant ABL (27 to end residues) assessed as residual activity at 10 uM using EAIYAAPFAKKK as substrate incubated for 40 mins in presence of [gamma-33P]ATP at Km concentration by radiometric assay relative to control
[6] = target: Protein kinase C alpha type (Homo sapiens) (UniProt P17252); experiment: Inhibition of recombinant full length human PKCalpha assessed as residual activity at 10 uM using histone H1 as substrate incubated for 40 mins in presence of [gamma-33P]ATP at Km concentration by radiometric assay relative to control
[7] = target: Serine/threonine-protein kinase Chk1 (Homo sapiens) (UniProt O14757); experiment: Inhibition of human full length recombinant CHK1 assessed as residual activity at 10 uM using KKKVSRSGLYRSP as substrate incubated for 40 mins in presence of [gamma-33P]ATP at Km concentration by radiometric assay relative to control
[8] = Half life in human microsomes at 1 uM in presence of NADPH; assay type: ADME, Microsome
[9] = target: T1, Inositol hexakisphosphate kinase 1; experiment: Binding affinity to IP6K1 (unknown origin) assessed as change in melting temperature by SYPRO orange dye-based assay
Summary of the method: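 Thermal shift format. Purified IP6K1 heated across a temperature gradient with the ligand at several concentrations. Binding read as the rise in protein melting temperature, including the maximal Tm shift (TmMax).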
Target sequence in this assay (Q92551 whole entry, looked up, the tested form may be a part): as above

[10] = target: T1, Inositol hexakisphosphate kinase 1; experiment: Inhibition of IP6K1 (unknown origin) in presence of ATP at Km concentration by Cheng-Prusoff equation analysis
Summary of the method: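 Purified IP6K isoforms run in the ADP-Glo Max kinase assay with 1 mM ATP. Measured IC50 values converted to Ki with the Cheng-Prusoff equation.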
Target sequence in this assay (Q92551 whole entry, the tested form may be a part): as the sequence (Q92551 whole entry, looked up, the tested form may be a part) above

[11] = target: T1, Inositol hexakisphosphate kinase 1; experiment: Inhibition of IP6K1 (unknown origin) incubated for 30 mins using IP6 as substrate in presence of ATP by ADP-Glo reagent based luminescence assay; conditions: read-out: IC50; summary of the method: as §1
Target sequence in this assay (Q92551 whole entry, the tested form may be a part): as the sequence (Q92551 whole entry, looked up, the tested form may be a part) above

[12] = target: CDK9/cyclin T1 (Homo sapiens) (UniProt O60563+P50750); experiment: Inhibition of recombinant full length human CDK9/CyclinT1 assessed as residual activity at 10 uM using KTFCGTPEYLAPE as substrate incubated for 40 mins in presence of [gamma-33P]ATP at Km concentration by radiometric assay relative to control; assay type: protein-complex assay
[13] = test system: Eukaryotic elongation factor 2 kinase (Homo sapiens), O00418 [H23R]; experiment: Inhibition of recombinant human eEF2K H23R mutant (2 to end residues) assessed as residual activity at 10 uM using RKKFGESEKTKTK as substrate incubated for 40 mins in presence of [gamma-33P]ATP at Km concentration by radiometric assay relative to control
[14] = target: Mitogen-activated protein kinase kinase kinase 9 (Homo sapiens) (UniProt P80192); experiment: Inhibition of recombinant human MLK1 (134 to 414 residues) assessed as residual activity at 10 uM using casein as substrate incubated for 40 mins in presence of [gamma-33P]ATP at Km concentration by radiometric assay relative to control
[15] = target: Epidermal growth factor receptor (Homo sapiens) (UniProt P00533); experiment: Inhibition of recombinant human EGFR (696 to end residues) assessed as residual activity at 10 uM using poly (Glu,Tyr) 4:1 as substrate incubated for 40 mins in presence of [gamma-33P]ATP at Km concentration by radiometric assay relative to control
[16] = target: Serine/threonine-protein kinase 10 (Homo sapiens) (UniProt O94804); experiment: Inhibition of human recombinant LOK (1 to 348 residues) assessed as residual activity at 10 uM using RLGRDKYKTLRQI as substrate incubated for 40 mins in presence of [gamma-33P]ATP at Km concentration by radiometric assay relative to control
Homo sapiens = organism: Homo sapiens; experiment: Inhibition of recombinant human PKBalpha S478G mutant assessed as residual activity at 10 uM using GRPRTSSFAEGKK as substrate incubated for 40 mins in presence of [gamma-33P]ATP at Km concentration by radiometric assay relative to control
[17] = target: Mitogen-activated protein kinase 14 (Homo sapiens) (UniProt Q16539); experiment: Inhibition of recombinant full length human SAPK2alpha assessed as residual activity at 10 uM using myelin basic protein as substrate incubated for 40 mins in presence of [gamma-33P]ATP at Km concentration by radiometric assay relative to control
[18] = target: ALK tyrosine kinase receptor (Homo sapiens) (UniProt Q9UM73); experiment: Inhibition of human recombinant ALK (1058 to end residues) assessed as residual activity at 10 uM using KKKSPGEYVNIEF as substrate incubated for 40 mins in presence of [gamma-33P]ATP at Km concentration by radiometric assay relative to control
[19] = target: Tyrosine-protein kinase JAK2 (Homo sapiens) (UniProt O60674); experiment: Inhibition of human recombinant JAK2 (808 to end residues) assessed as residual activity at 10 uM using KTFCGTPEYLAPE as substrate incubated for 40 mins in presence of [gamma-33P]ATP at Km concentration by radiometric assay relative to control
[20] = target: CDK7/Cyclin H/MNAT1 (Homo sapiens) (UniProt P51946+P50613+P51948); experiment: Inhibition of human full length recombinant CDK7/cyclinH/MAT1 assessed as residual activity at 10 uM using peptide as substrate incubated for 40 mins in presence of [gamma-33P]ATP at Km concentration by radiometric assay relative to control; assay type: protein-complex assay
[21] = target: Ribosomal protein S6 kinase alpha-1 (Homo sapiens) (UniProt Q15418); experiment: Inhibition of recombinant full length human RSK1 assessed as residual activity at 10 uM using KKKNRTLSVA as substrate incubated for 40 mins in presence of [gamma-33P]ATP at Km concentration by radiometric assay relative to control

ALK tyrosine kinase receptor (Homo sapiens), sequence (Q9UM73 19-1620 limits assumed): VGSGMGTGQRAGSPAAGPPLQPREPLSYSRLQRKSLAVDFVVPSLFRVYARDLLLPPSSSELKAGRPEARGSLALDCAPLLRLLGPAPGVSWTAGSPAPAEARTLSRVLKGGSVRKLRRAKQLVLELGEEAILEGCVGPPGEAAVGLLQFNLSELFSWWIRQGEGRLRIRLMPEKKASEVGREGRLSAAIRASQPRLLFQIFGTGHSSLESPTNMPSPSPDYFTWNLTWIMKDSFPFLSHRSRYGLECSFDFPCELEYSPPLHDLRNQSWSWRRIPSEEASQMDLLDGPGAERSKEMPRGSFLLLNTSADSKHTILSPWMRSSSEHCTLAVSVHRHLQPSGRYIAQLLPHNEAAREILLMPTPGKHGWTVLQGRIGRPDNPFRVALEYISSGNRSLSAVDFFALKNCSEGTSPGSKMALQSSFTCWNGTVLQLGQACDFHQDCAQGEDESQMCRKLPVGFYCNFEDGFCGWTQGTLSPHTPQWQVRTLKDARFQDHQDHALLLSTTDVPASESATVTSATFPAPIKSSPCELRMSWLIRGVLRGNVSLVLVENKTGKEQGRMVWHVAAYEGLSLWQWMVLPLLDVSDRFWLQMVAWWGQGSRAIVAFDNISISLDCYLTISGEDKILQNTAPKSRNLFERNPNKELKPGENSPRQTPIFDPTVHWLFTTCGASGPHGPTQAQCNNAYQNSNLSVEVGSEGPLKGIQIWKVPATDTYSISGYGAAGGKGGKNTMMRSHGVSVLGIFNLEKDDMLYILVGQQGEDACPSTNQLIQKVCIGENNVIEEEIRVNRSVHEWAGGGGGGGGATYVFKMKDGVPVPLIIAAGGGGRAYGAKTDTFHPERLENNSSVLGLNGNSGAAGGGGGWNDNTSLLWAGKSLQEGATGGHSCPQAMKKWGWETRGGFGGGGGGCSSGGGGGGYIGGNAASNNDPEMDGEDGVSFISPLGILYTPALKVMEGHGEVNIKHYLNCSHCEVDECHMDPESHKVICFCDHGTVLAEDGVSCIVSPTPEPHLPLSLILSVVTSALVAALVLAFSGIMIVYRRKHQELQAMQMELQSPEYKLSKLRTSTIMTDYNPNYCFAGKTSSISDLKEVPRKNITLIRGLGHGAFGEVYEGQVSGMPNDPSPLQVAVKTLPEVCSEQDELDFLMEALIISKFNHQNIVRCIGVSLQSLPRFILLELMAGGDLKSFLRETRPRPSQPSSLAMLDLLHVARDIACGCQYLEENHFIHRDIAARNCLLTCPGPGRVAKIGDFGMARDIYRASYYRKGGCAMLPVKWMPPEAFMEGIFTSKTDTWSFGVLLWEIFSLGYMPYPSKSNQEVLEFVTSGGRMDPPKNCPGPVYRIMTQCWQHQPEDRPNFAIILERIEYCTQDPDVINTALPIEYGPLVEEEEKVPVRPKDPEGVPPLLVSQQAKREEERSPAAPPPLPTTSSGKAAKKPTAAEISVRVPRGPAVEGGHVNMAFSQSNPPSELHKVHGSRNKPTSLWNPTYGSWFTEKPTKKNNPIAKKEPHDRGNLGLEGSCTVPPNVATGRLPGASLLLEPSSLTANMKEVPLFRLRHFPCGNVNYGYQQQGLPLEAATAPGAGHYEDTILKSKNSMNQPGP
Tyrosine-protein kinase Fyn (Homo sapiens), sequence (P06241 2-537 limits assumed): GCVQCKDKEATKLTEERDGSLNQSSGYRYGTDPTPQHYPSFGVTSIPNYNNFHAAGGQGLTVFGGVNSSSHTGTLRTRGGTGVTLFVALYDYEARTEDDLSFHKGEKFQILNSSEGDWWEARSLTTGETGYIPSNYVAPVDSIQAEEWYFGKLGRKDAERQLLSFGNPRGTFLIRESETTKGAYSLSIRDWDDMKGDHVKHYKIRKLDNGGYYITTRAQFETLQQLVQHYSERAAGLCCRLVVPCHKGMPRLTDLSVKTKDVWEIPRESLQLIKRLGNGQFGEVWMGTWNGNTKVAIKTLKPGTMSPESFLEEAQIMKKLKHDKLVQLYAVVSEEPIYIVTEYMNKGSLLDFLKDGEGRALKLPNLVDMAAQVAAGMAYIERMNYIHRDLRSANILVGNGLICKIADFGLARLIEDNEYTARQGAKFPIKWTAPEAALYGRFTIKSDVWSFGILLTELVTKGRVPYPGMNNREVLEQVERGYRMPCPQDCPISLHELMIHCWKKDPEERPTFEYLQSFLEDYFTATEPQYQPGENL
Ephrin type-A receptor 5 (Homo sapiens), sequence (P54756 whole entry, the tested form may be a part): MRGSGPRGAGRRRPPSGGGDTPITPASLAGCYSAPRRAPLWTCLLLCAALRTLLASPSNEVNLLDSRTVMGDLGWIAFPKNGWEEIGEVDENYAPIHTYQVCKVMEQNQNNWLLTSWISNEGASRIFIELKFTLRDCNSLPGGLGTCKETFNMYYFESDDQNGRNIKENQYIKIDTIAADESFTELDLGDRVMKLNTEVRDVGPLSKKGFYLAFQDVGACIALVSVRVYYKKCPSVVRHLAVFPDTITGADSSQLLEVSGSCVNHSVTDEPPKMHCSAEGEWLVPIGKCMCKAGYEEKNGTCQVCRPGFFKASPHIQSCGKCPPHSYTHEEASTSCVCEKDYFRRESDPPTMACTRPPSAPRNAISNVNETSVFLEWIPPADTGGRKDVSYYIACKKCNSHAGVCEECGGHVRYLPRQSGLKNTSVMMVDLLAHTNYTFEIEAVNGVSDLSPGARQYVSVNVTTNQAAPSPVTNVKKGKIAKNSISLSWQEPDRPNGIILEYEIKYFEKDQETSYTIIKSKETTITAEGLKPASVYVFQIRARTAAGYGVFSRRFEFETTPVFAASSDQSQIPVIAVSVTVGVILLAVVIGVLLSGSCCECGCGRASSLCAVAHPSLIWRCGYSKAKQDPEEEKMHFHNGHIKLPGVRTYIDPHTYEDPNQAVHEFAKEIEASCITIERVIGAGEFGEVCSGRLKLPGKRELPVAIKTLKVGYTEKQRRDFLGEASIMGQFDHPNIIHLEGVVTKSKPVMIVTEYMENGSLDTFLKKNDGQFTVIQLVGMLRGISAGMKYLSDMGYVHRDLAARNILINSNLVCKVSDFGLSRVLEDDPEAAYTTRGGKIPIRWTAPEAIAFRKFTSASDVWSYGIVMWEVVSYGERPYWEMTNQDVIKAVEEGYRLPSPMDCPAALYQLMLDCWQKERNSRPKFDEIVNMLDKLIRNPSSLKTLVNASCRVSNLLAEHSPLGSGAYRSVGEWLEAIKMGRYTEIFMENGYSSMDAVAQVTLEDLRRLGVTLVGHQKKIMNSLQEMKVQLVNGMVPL
Inositol hexakisphosphate kinase 3, sequence (Q96PC2 whole entry): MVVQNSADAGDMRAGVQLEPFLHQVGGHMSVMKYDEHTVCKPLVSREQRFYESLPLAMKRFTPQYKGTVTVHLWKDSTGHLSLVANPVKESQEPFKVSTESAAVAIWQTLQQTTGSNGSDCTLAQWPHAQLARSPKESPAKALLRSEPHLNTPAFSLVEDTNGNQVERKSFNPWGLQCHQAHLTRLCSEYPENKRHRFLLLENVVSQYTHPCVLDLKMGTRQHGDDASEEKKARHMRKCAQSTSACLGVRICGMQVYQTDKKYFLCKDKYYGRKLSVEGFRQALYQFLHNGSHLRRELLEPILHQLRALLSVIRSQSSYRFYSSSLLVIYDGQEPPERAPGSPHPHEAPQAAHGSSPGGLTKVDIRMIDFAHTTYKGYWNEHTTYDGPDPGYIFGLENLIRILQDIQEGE

## COc1ccc2c(CCNc3nc(NCc4ccc(=O)[nH]c4)c4nc[nH]c4n3)c[nH]c2c1
[1]
  Activity: 84%
[2]
  IC50: 15 µM
[3]
  ΔTm: 5.5 °C
[4]
  Activity: 114%
[5]
  Activity: 90%
[6]
  Activity: 86%
[7]
  Activity: 91%
[8]
  t1/2: 42 min
[9]
  ΔTm: 6.6 °C
[10]
  Ki: 0.2 µM
[11]
  IC50: 0.75 µM
[12]
  Activity: 79%
[13]
  Activity: 46%
[14]
  Activity: 24%
[15]
  Activity: 75%
[16]
  Activity: 97%
Homo sapiens
  Activity: 84%
[17]
  Activity: 92%
[18]
  Activity: 88%
[19]
  Activity: 96%
[20]
  Activity: 48%
[21]
  Activity: 45%
